High-throughput results: PubChem BioAssay, Sanford-Burnham Center for Chemical Genomics
Most compounds without a hit are left out; they make up all but 2.5% or so of the library.
SENP7 inh – inhibitors of human SENP7 protease | Q9BQF6 | recombinant SENP7, Z-RLRGG-aminoluciferin luminescence, 40 min | inhibition, % at 5 µM | hit rate 1.5% among 330,000 | AID 434973;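 active = inhibition above about 50% at the single test dose, limit read from the data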;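 note: plate controls were DMSO with enzyme for no effect and no enzyme buffer wells for full effect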
SENP8 block-1 – SENP8 (human) protease inhibition; hit rate 0.64% among 360,000; inhibition, % at 20 µM; recombinant SENP8, Nedd8 substrate fluorescence; in the data active = inhibition mostly above about 40%, no sharp cut-off; inactive = mostly below about 27%
Target sequence (Q96LD8 whole entry, looked up): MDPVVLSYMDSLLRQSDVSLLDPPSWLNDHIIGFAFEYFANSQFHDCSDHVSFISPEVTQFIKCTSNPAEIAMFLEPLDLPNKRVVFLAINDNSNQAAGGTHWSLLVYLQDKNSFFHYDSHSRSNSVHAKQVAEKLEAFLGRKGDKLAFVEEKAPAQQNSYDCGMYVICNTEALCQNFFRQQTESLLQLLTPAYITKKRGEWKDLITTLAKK
SENP1 inh – SENP1 (human) catalytic domain inhibition; Q9P0U3; recombinant SENP1 catalytic domain, CyPet-SUMO1-YPet FRET cleavage; inhibition, % at 10 µM; hit rate 0.21% among 360,000; AID 624204;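 active = inhibition at least 30% at 10 µM, raw YFP signal under a set limit, fluorescence ratio 0.5 to 1.5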;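 note: 0% = enzyme with DMSO and 100% = no enzyme wells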
Target sequence (Q9P0U3 419-644 limits assumed): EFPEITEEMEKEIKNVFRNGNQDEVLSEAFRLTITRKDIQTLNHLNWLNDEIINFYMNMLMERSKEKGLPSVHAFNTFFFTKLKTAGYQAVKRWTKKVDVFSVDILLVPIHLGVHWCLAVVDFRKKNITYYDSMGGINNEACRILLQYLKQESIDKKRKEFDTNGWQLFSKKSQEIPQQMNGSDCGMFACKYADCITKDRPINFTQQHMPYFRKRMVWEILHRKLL
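Compound: 10 µM single point, 0.5% DMSO; Test system: hSENP1 catalytic domain, recombinant; Timing: 50 min reaction at room temperature; Technique: FRET, CFP and YFP emission; Control set: no-enzyme wells low, DMSO-plus-enzyme wells high control.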
SENP8 block-2 – inhibitors of human SENP8 protease | purified SENP8, Z-RLRGG-aminoluciferin cleavage, luminescence | hit rate 1.2% among 330,000 | AID 2540 | Q96LD8 | inhibition, % at 10 µM; in the data active = inhibition above about 50%
SENP6 block – SENP6 protease inhibition; inhibition, % at 10 µM; Q9GZR1; Recombinant SENP6 catalytic domain, aminoluciferin luminescence; hit rate 1.8% among 330,000;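 active = inhibition above about 50% at the single tested dose, limit read from the data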;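 note: plate controls were DMSO wells with enzyme for no effect and DMSO wells lacking enzyme for full effect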
SENP8 conf – human SENP8 inhibition, confirmed. hit rate 40% among 6,200. inhibition, % at 12.5 µM. Recombinant SENP8, Z-RLRGG-aminoluciferin luminescence, 60 min. shares compounds with SENP7 inh;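 active = mean inhibition across replicates above about 50%, limit read from the data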
SENP6 confirm – confirmation of human SENP6 protease inhibitors. AID 488915. shares compounds with SENP7 inh. hit rate 58% among 6,200. recombinant SENP6, Z-RLRGG-aminoluciferin luminescence. inhibition, % at 12.5 µM
SENP7 confirm – confirmation of human SENP7 protease inhibitors; inhibition, % at 12.5 µM; hit rate 69% among 6,200; recombinant SENP7, Z-RLRGG-aminoluciferin luminescence, 40 min; AID 488917; shares compounds with SENP7 inh
Casp3 select – selectivity test for SENP inhibitors: human caspase-3 inhibition | shares compounds with SENP7 inh | purified caspase-3, Z-DEVD-aminoluciferin luminescence, 60 min | AID 488918 | hit rate 60% among 6,200 | inhibition, % at 12.5 µM;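 active = mean inhibition above about 50%, limit read from the data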;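 note: plate controls were enzyme with DMSO for no effect and wells without caspase-3 for full effect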
SENP luc ctr – counter-screen for SENP inhibitors: luminescence interference; shares compounds with SENP7 inh; AID 488919; inhibition, % at 12.5 µM; Pre-incubated SENP8/Z-RLRGG-aminoluciferin, luciferase luminescence interference; hit rate 39% among 6,200;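 active = mean inhibition above about 50% when retested at one dose, limit read from the data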;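 note: plate controls were DMSO wells with completed reaction for no effect and substrate without enzyme for full effect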
* = called active by the depositor.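 Rule for the calls, unless noted: active = mean inhibition above about 50% in the one-dose retest (limit read from the data); inactive = the rest.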

For Cc1ccc(-c2nc(-c3cccnc3)no2)c(C)c1 the results were SENP7 inh 46.4, SENP8 block-1 29.6, SENP1 inh -0.5, SENP8 block-2 23.8 and SENP6 block -10.2.
CN(CCCNC(=O)CSc1cc(=O)n(C)c2cc(Cl)ccc12)Cc1ccccc1 was read as SENP7 inh 75.4*, SENP8 block-1 -19.2, SENP1 inh 0.5, SENP8 block-2 2.9, SENP6 block 7.9, SENP8 conf -13.7, SENP6 confirm -10.7, SENP7 confirm -13.5, Casp3 select 1.5 and SENP luc ctr -6.6.
For O/C(=C\c1ccc2ccccc2n1)c1ccncc1 the results were SENP7 inh 96.9*, SENP8 block-1 -115.3, SENP1 inh -26.5, SENP8 block-2 90.4*, SENP6 block 97.8*, SENP8 conf 93.9*, SENP6 confirm 93.8*, SENP7 confirm 101.5*, Casp3 select 96.9* and SENP luc ctr 93.9*.
Screening Nc1[nH]nc2c1NN(c1ccc(Cl)cc1Cl)N2 returned SENP7 inh 39.1, SENP8 block-1 14.7, SENP1 inh 0.8, SENP8 block-2 37.1, SENP6 block 65.0*, SENP8 conf -3.3, SENP6 confirm -5.1, SENP7 confirm -5.9, Casp3 select -3.2 and SENP luc ctr 0.0.
`Cc1ccc(NC(=O)CN(C)C(=O)c2cccc(S(=O)(=O)NCc3ccco3)c2)cc1` gave SENP7 inh 4.6, SENP8 block-1 10.0, SENP1 inh 1.1, SENP8 block-2 2.8 and SENP6 block 8.2.
Screening CCCc1ccc(C(=O)O/N=C(\N)c2ccccn2)cc1 returned SENP7 inh 99.6*, SENP8 block-1 19.3, SENP1 inh 0.4, SENP8 block-2 97.1*, SENP6 block 99.7*, SENP8 conf 96.9*, SENP6 confirm 99.6*, SENP7 confirm 102.1*, Casp3 select 97.5* and SENP luc ctr 78.0*.
Screening CCCCNC(=O)c1ccccc1SCc1c(C)noc1C returned SENP7 inh 0.7, SENP8 block-1 10.4, SENP1 inh 1.1, SENP8 block-2 -3.0 and SENP6 block 4.3.
Screening COc1ccc(C=C2C(=O)c3ccccc3C2=O)cc1O returned SENP7 inh 96.2*, SENP8 block-1 13.4, SENP1 inh 0.8, SENP8 block-2 94.1*, SENP6 block 95.1*, SENP8 conf 98.3*, SENP6 confirm 98.4*, SENP7 confirm 101.9*, Casp3 select 94.0* and SENP luc ctr 20.5.
For Cc1nc(-c2coc3cc(O)c(C)cc3c2=O)cs1 the results were SENP7 inh 97.8*, SENP8 block-1 -142.8, SENP1 inh -1.4, SENP8 block-2 93.9*, SENP6 block 93.4*, SENP8 conf 84.5*, SENP6 confirm 98.0*, SENP7 confirm 101.5*, Casp3 select 95.5* and SENP luc ctr 46.7.
CC(C)(C)NC(=O)C1c2ccccc2OCC(=O)N1Cc1ccccc1 (stereo not given) was read as SENP8 block-1 17.5 and SENP1 inh 1.9.
`CCC(CO)Oc1cc(NCc2ccccc2)c2ncn(C(C)C)c2c1` (stereo not given) gave SENP7 inh 11.3, SENP8 block-1 13.1, SENP1 inh -30.4, SENP8 block-2 -1.2 and SENP6 block -0.4.
Screening Cc1nc2ncccn2c1-c1csc(Nc2ccc(O)cc2)n1 returned SENP7 inh -0.7, SENP8 block-1 -9.8, SENP1 inh 3.4, SENP8 block-2 7.2 and SENP6 block -6.6.
Cc1nc(SCCc2nc3ccccc3[nH]2)c2oc3ccccc3c2n1 was read as SENP7 inh 4.1, SENP8 block-1 -7.2, SENP1 inh -5.1, SENP8 block-2 3.6 and SENP6 block 6.0.
